Data as given in PMC5695149 (Theranostics, 2017).
Starred links: 1 amine or outer side, 2 acyl side, 3 side chain; linkers in the order of their positions; H or OH if unused. Positions of bridges follow the written chain, without caps; N, C: chain ends. Non-standard residues stand in square brackets, D forms with d. Residues, ends and D or L forms follow the SMILES beside them. hNle(4R-Ph,7-yl) = O=C([C@H](C[C@@H](CCC[*:3])c1ccccc1)N[*:1])[*:2]; X1 = C[C@H](CCC[*:3])C[C@H](N[*:1])C(=O)[*:2]

Columns and labels:
[1] = test system: PA-1 cells; assay: Cellular uptake of FITC-labelled peptides, confocal microscopy and FACS, PA-1; assay type: cell-based, human; conditions: 37°C, 2 h
[2] = test system: HEK-293 cells; assay: Cell viability; assay type: cell-based; conditions: HEK-293 normal cells, 3.12-50 µM, 48 h
How it was run: (§1)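 MTT viability assay. Cells were seeded at 5 × 10³/well and given the test compound at 3.12, 6.25, 12.5, 25 or 50 µM in serum-free medium for 4 h. Serum was then replaced and cells incubated a further 44 h. MTT (5 mg/mL in PBS) was added for 4 h at 37 °C, 5% CO2, and formazan was dissolved in DMSO. A490 was read. SEM from at least three independent measurements.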

[3] = test system: QSG-7701 cells; assay: Cell cycle analysis by PI staining and flow cytometry, QSG-7701; assay type: cell-based; conditions: QSG-7701, 48 h, PI staining
[4] = test system: MDA-231 cells; assay: Cell viability; assay type: cell-based; conditions: MDA-231 (mutant p53), up to 50 μM, 48 h
How it was run: (§2)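 MTT assay: cells at 5 × 10^3/well were exposed to test compound (3.12, 6.25, 12.5, 25, 50 µM) in serum-free medium for 4 h. Serum was then restored for a further 44 h. MTT (5 mg/mL in PBS) was added for 4 h at 37 °C, 5% CO2. Formazan was dissolved in DMSO and absorbance read at 490 nm. At least three independent measurements, SEM shown.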

[5] = test system: QSG-7701 cells; assay: Cell viability; assay type: cell-based; conditions: QSG-7701 normal cells, 3.12-50 µM, 48 h
How it was run: as §1

[6] = test system: p53 and p21; assay: Immunohistochemistry of tumor tissues; assay type: in vivo, mice; conditions: PA-1 xenograft tumor tissue, 10 mg/kg
[7] = molecular target: T1, MDMX (Homo sapiens, UniProt O15151); assay: Fluorescence polarization assay, FITC-labeled peptide with GST-labeled MDMX; assay type: binding; conditions: compared within the library
T1 sequence (O15151 1-490): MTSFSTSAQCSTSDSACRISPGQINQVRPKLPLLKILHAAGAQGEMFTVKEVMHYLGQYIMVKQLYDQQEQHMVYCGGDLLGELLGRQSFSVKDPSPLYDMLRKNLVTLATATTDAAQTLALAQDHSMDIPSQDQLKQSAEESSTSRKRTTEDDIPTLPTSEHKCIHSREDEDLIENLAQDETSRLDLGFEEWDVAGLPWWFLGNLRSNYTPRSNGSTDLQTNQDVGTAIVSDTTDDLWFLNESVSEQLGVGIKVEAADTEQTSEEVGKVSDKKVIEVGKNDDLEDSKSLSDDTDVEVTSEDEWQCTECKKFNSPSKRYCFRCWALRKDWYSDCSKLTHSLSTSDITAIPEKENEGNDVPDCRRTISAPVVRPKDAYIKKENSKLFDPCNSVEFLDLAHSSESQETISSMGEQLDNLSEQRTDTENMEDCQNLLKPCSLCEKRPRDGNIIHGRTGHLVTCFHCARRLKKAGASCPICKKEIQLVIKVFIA
How it was run: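 Fluorescence polarization: FITC-labelled peptide (10 or 20 nM) incubated with MDMX protein in 140 mM NaCl, 50 mM Tris pH 8.0 for 1 h at room temperature. Peptide concentration set from FITC absorbance at 494 nm. Kd obtained by nonlinear regression of dose-response curves.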

[8] = test system: PA-1 cells; assay: Annexin-V/PI apoptosis assay, PA-1; assay type: cell-based, human; conditions: PA-1, 40 μM peptides or 5 μM nutlin-3a, 48 h
How it was run: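 Exposed PA-1 cells were stained with Annexin-V/PI. Apoptotic cells were counted as the sum of quadrants Q1+Q2+Q3 and reported as a ratio of total cells.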

[9] = test system: p53; assay: Western blot of p53 expression, MCF-7; assay type: cell-based; conditions: MCF-7, 40 µM peptide, 48 h
How it was run: (§3)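 Cells in 6-well plates were treated 48 h, then lysed in Tris-SDS buffer (pH 6.8). 20 μg protein was run on 10% SDS-PAGE and transferred to nitrocellulose. Blots were probed overnight at 4 °C with rabbit monoclonal anti-p53 (1:500), with pan-actin (1:1000) as reference. Goat secondary antibodies were applied 1 h at room temperature, with chemiluminescent detection.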

[10] = test system: sox2 and foxA2 genes; assay: RT-qPCR of stemness and differentiation genes, PA-1; assay type: cell-based, human; conditions: PA-1, 40 µM, 48 h
How it was run: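 Exponentially growing PA-1 cells were seeded in 6-well plates and treated 48 h with 40 µM peptide; nutlin-3a at 1 µM was the comparator. mRNA was quantified by real-time qPCR and expressed as fold increase. Triplicates from three independent experiments, SEM shown.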

[11] = test system: caspase-3; assay: Caspase-3 activity assay, PA-1; assay type: cell-based, human
How it was run: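 Apoptosis in PA-1 cells was read as caspase-3 activity after exposing the cells to a caspase-3-specific substrate.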

[12] = molecular target: p53-MDM2 binding (Homo sapiens, UniProt Q00987); assay: Immunoprecipitation of p53-MDM2 from PA-1 cell lysates, western blotting; assay type: cell-based; conditions: PA-1, 40 μM, 4 h, versus DMSO control, 10% FBS
How it was run: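 Exponentially growing PA-1 cells received the test compound or an equal volume of DMSO. Cells were lysed in 50 mM Tris pH 8.0, 150 mM NaCl, 1 mM EDTA, 0.5% NP-40. Extract (500 µg) was precleared 2 h on protein G Sepharose, then incubated with rabbit monoclonal anti-p53 or mouse monoclonal anti-MDM2. Complexes were captured on protein G beads overnight at 4 °C and washed five times in cold lysis buffer. Western blots were probed for p53, MDM2 and pan-actin.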

[13] = test system: p53; assay: p53 accumulation kinetics in HCT-116 Venus knock-in cell line; assay type: cell-based; conditions: HCT-116 p53-VKI; PhR 40 µM; nutlin-3a 0.5 or 5 µM (Fig. S9 legend)
[14] = Mice voluntary cage-wheel exercise assay; assay type: in vivo; conditions: BALB/c mice, 10 mg/kg subcutaneous, 20 days
How it was run: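 BALB/c mice were randomly split into two groups given a single subcutaneous injection of PBS or test compound (10 mg/kg). Voluntary cage-wheel running cycles were recorded over 20 days after injection.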

[15] = test system: MCF-7 cells; assay: Cellular uptake of FITC-labelled peptides, confocal microscopy, MCF-7; assay type: cell-based; conditions: MCF-7, FITC-labeled peptide, 37°C, 2 h
How it was run: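 Cells in DMEM + 10% FBS (50000/well) were grown 1 day to ~80% adherence. FITC-labelled peptide (1 mM DMSO stock) was added to 5 µM final at 37 °C. Cells were washed 3× in PBS, fixed in 4% formaldehyde for 10 min, stained with DAPI 1 μg/mL for 5 min, and imaged by confocal microscopy. PA-1 uptake was also quantified by flow cytometry.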

[16] = Histological analysis; assay type: in vivo; conditions: 21 days after injection, compared with PBS-treated mice
How it was run: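 Tumor, heart, liver, spleen, lung, kidney and brain were harvested 21 days after injection. Tissue sections were stained with hematoxylin and eosin and examined for histological changes.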

[17] = test system: PA-1 xenograft; assay: Antitumor efficacy in PA-1 human xenograft model; assay type: in vivo, mice; conditions: for mice that died during the treatment period: 21 days of treatment
How it was run: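 Female athymic nude mice (BALB/c nu, 6 weeks) received 1 × 10^7 PA-1 cells in DMEM subcutaneously in the lower flank. After 10-15 days, mice with 100-150 mm3 tumors were randomized into 3 groups of 5-6. Test compound at 10 mg/kg, or PBS as negative control, was injected intratumorally every 2 days from day 0 for 21 days. Mice were followed a further 24 days; survival plotted as Kaplan-Meier curves.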

[18] = test system: PA-1 cells; assay: Cell cycle analysis by PI staining and flow cytometry, PA-1; assay type: cell-based, human; conditions: PA-1, 40 μM peptides or 5 μM nutlin-3a, 48 h
[19] = test system: p53; assay: Western blot of p53 expression, PA-1; assay type: cell-based, human; conditions: PA-1, 40 µM peptide, 48 h
How it was run: as §3

[20] = test system: Skov-3 cells; assay: Cell viability; assay type: cell-based; conditions: Skov-3 (mutant p53), up to 50 μM, 48 h
How it was run: as §2

[21] = PA-1 xenograft, 10 mg/kg every other day

Chain of p53-MDM2 binding (Q00987 whole entry): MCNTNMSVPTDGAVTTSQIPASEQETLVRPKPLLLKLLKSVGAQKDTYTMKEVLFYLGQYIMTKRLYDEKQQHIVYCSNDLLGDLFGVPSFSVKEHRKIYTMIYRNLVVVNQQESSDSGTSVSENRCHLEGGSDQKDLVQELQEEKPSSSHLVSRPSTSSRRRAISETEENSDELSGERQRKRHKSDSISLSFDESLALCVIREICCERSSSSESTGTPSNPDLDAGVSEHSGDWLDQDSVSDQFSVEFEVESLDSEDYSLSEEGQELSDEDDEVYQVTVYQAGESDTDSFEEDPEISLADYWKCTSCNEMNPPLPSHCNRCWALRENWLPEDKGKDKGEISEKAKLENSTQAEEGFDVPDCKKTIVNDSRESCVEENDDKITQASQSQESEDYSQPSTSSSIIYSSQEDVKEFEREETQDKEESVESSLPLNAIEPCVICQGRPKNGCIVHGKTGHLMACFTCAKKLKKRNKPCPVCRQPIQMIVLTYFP

Row | Structure (SMILES) | effect on cell growth and proliferation [2] | effect on cell viability [4] | effect on cell growth and proliferation [5] | binding ability toward MDMX [7] | p53 expression (western blot) [9] | time to highest levels of p53 and p21 [13] [h] | mice that died during the treatment period [17, 21] | p53 expression (western blot) [19] | effect on cell viability [20] | further results
1 | CC(=O)N[C@@H](CC(C)C)C(=O)N[C@H](C(=O)N[C@@H](Cc1ccccc1)C(=O)N[C@H]1CSCCC[C@@H](c2ccccc2)C[C@@H](C(=O)N[C@@H](CCC(N)=O)C(=O)N[C@@H](CC(C)C)C(=O)N[C@H](C(=O)N[C@@H](CO)C(N)=O)[C@@H](C)O)NC(=O)[C@H](Cc2c[nH]c3ccccc23)NC(=O)[C@H](Cc2ccc(O)cc2)NC(=O)[C@H](Cc2c[nH]cn2)NC1=O)[C@@H](C)O [PhR] (Ac-LTFCHYW[hNle(4R-Ph,7-yl)]QLTS-NH2; thioether 4-8; N-terminus assumed) | little effect on the cell growth and proliferation | Negligible effects | little effect on the cell growth and proliferation | highest binding abilities | upregulated | 12 | no mice died | upregulated | Negligible effects | cellular uptake, comparison ([1]; PA-1, 5 µM FITC-labelled peptide, confocal and flow cytometry): higher cellular uptake than MeR; internalization, live cell confocal imaging ([1]; PA-1, 5 uM, live cells): internalized into the cells both in the cytoplasm and nucleus; cell-cycle arrest in normal cell line [3]: did not induce cell cycle arrest; p53 and p21 expression in tumor tissues (immunohistochemistry) [6]: higher expression levels of p53 and p21; apoptotic effect (Annexin-V/PI) [8]: more pronounced in PA-1 than those of MeR and nutlin-3a; expression of differentiation gene foxA2 (qPCR) [10]: upregulation; expression of stemness gene sox2 (qPCR) [10]: significant downregulation; apoptosis by caspase-3 activity ([11]; PA-1, dose ladder): dose-dependent apoptosis; MDM2 protein bound to p53 (IP and western blotting) [12]: substantial reduction of MDM2 protein bound to p53; voluntary running cycles versus PBS group [14]: no significant differences; cellular uptake, comparison [15]: higher cellular uptake than MeR; histological changes of major organs (H&E) [16]: no signs of organ lesions; survival (Kaplan-Meier) ([17]; treated for 21 days and raised for another 24 days post treatment): able to prolong the lives of the mice; cell-cycle arrest [18]: more effective in inducing cell-cycle arrest in the G2/M phase than MeR and nutlin-3a
2 | COc1ccc(C2=N[C@@H](c3ccc(Cl)cc3)[C@@H](c3ccc(Cl)cc3)N2C(=O)N2CCNC(=O)C2)c(OC(C)C)c1 [nutlin-3a] |  |  |  |  |  | 48 | three in ten |  |  | apoptosis by caspase-3 activity ([11]; PA-1, at a low dose): minimal apoptosis; caspase-3 activity ([11]; PA-1, at higher doses (>5 μM)): no caspase-3 activity was detected; mice death in the first week of treatment [17, 21]: 20%; tumor growth inhibition (TGI) ([17]; PA-1 xenograft, athymic nude mice, 10 mg/kg every other day, intratumoral injection, 3 weeks): 30%
3 | CC(=O)N[C@@H](CC(C)C)C(=O)N[C@H](C(=O)N[C@@H](Cc1ccccc1)C(=O)N[C@H]1CSCCC[C@@H](C)C[C@@H](C(=O)N[C@@H](CCC(N)=O)C(=O)N[C@@H](CC(C)C)C(=O)N[C@H](C(=O)N[C@@H](CO)C(N)=O)[C@@H](C)O)NC(=O)[C@H](Cc2c[nH]c3ccccc23)NC(=O)[C@H](Cc2ccc(O)cc2)NC(=O)[C@H](Cc2c[nH]cn2)NC1=O)[C@@H](C)O [MeR] (Ac-LTFCHYW[X1]QLTS-NH2; thioether 4-8; N-terminus assumed) | little effect on the cell growth and proliferation | Negligible effects | little effect on the cell growth and proliferation | highest binding abilities | upregulated |  |  | upregulated | Negligible effects | 
